The target in assay [1] is T1, Fatty-acid amide hydrolase 1 (Rattus norvegicus) (UniProt P97612).
T1 sequence (whole entry): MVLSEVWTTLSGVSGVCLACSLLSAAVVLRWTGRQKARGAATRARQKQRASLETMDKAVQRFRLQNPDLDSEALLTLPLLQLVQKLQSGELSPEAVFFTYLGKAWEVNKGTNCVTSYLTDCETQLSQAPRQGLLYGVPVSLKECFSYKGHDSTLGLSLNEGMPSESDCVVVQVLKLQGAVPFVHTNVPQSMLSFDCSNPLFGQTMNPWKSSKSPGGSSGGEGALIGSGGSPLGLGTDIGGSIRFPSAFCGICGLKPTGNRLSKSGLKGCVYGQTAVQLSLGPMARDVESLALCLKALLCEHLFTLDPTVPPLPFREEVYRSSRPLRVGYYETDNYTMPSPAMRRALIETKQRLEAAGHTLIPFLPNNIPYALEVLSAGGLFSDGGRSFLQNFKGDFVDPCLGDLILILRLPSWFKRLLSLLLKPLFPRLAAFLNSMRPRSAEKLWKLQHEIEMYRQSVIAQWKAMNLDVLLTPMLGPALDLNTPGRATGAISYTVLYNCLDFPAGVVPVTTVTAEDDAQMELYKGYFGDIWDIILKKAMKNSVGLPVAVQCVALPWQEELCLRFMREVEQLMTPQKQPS
Description: Ratio of Kinact to Ki for histidine6-tagged rat FAAH. The procedure, abridged: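 Rat FAAH construct: aa 30–579, N-terminal transmembrane-deleted, N-terminal His6 tag, E. coli-expressed and purified to >95% purity. Activity read by a GDH-coupled enzyme assay in 384-well plates. Second-order kinact/Ki was derived from the linear slope of kobs versus [I], correcting with (1+[S]/Km).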

The target in assay [2] is T2, Fatty-acid amide hydrolase 1 (Homo sapiens) (UniProt O00519).
T2 sequence (whole entry): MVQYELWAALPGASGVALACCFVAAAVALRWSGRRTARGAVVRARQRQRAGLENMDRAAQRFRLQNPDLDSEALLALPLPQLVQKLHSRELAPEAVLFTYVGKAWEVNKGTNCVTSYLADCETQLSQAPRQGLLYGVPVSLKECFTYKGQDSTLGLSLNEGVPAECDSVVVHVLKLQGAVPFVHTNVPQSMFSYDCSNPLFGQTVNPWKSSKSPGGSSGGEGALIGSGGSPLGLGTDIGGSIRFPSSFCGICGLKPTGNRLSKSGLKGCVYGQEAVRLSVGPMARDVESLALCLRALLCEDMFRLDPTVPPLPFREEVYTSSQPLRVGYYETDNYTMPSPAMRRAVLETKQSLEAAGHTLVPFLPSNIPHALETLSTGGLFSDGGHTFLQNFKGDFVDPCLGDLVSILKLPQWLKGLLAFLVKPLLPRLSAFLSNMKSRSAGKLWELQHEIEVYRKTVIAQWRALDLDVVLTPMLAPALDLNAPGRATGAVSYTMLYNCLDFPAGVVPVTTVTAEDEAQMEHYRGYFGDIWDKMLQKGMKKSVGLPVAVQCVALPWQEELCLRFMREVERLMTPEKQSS
In words: Ratio of Kinact to Ki for histidine6-tagged human FAAH. The procedure, abridged: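 Human FAAH construct: aa 32–579, N-terminal transmembrane-deleted, N-terminal His6 tag, expressed in E. coli and purified to >95% by SDS–PAGE. Potency measured as kinact/Ki in a GDH-coupled FAAH assay in 384-well format. kobs was plotted against [I]; kinact/Ki came from the slope kinact/[Ki(1+[S]/Km)].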

`Cc1c(CN2CCN(C(=O)NC(C)C)CC2)sc2ccccc12`: the Ratio in assay [1] was less than 10 M⁻¹ s⁻¹; in assay [2], 70 M⁻¹ s⁻¹.

With `Cc1c(CN2CCN(C(=O)Nc3ccc(C(F)(F)F)nc3)CC2)sc2ccccc12`, the Ratio is less than 10 M⁻¹ s⁻¹ in assay [1] and 42 M⁻¹ s⁻¹ in assay [2].

As to `Cc1c(C(=O)C2CCN(C(=O)Nc3cccnc3)CC2)sc2ccccc12`, the Ratio in assay [1] was 1230 M⁻¹ s⁻¹; in assay [2], 3600 M⁻¹ s⁻¹.

`Cc1c(CN2CCN(C(=O)Nc3ccc(-c4ccccc4)nc3)CC2)sc2ccccc12`: the results for the Ratio in assay [1] and in assay [2] were 1220 M⁻¹ s⁻¹ and less than 10 M⁻¹ s⁻¹, respectively.

Regarding `CCc1c(CC2CCN(C(=O)Nc3cccnc3)CC2)sc2ccc(F)cc12`, the Ratio was 1140 M⁻¹ s⁻¹ in assay [1] and 2290 M⁻¹ s⁻¹ in assay [2].

As for `Cc1c(CN2CCN(C(=O)Nc3ccccc3)CC2)sc2ccccc12`, the Ratio in assay [1] was found to be 762 M⁻¹ s⁻¹; in assay [2], 1920 M⁻¹ s⁻¹.

In the case of `CCc1c(CC2CCN(C(=O)Nc3cccnc3)CC2)sc2ccccc12`, the figures for the Ratio in assay [1] and in assay [2] were 1010 M⁻¹ s⁻¹ and 1670 M⁻¹ s⁻¹, respectively.

For `Cc1c(C(O)C2CCN(C(=O)Nc3cccnc3)CC2)sc2ccccc12` (racemic), the Ratio in assay [1] amounted to 79 M⁻¹ s⁻¹; in assay [2], 200 M⁻¹ s⁻¹.

Take `Cc1ccc2sc(CN3CCN(C(=O)Nc4ccc(C)nc4)CC3)c(C)c2c1`: the Ratio in assay [1] is 183 M⁻¹ s⁻¹; in assay [2], 1170 M⁻¹ s⁻¹.

With `Cc1c(C(C)C2CCN(C(=O)Nc3cccnc3)CC2)sc2ccccc12` (stereo in doubt; 17-E2), the Ratio is 110 M⁻¹ s⁻¹ in assay [1] and 617 M⁻¹ s⁻¹ in assay [2].

As for `Cc1c(CN2CCN(C(=O)Nc3cccnc3)CC2)sc2cccc(F)c12`, the Ratio in assay [1] is 1200 M⁻¹ s⁻¹; in assay [2], 3320 M⁻¹ s⁻¹.

Regarding `Cc1c(CN2CCN(C(=O)Nc3ccccn3)CC2)sc2ccccc12`, the values for the Ratio in assay [1] and in assay [2] were 635 M⁻¹ s⁻¹ and 1000 M⁻¹ s⁻¹, respectively.

As for `Cc1c(CN2CCN(C(=O)Nc3cccnc3)CC2)sc2ccc(C(F)(F)F)cc12`, the Ratio in assay [1] was determined as 219 M⁻¹ s⁻¹; in assay [2], 1390 M⁻¹ s⁻¹.

Consider `COc1ccc2c(C)c(CN3CCN(C(=O)Nc4cccnc4)CC3)sc2c1`, for which the Ratio in assay [1] was determined as 113 M⁻¹ s⁻¹; in assay [2], 73 M⁻¹ s⁻¹.

On to `Cc1c(CN2CCN(C(=O)Nc3cccnc3)CC2)sc2ccccc12`, for which the Ratio came out at 1080 M⁻¹ s⁻¹ in assay [1] and 2400 M⁻¹ s⁻¹ in assay [2].

Consider `Cc1c(CN2CCN(C(=O)Nc3cccnc3)CC2)sc2ccc(F)cc12`, for which the Ratio in assay [1] is 779 M⁻¹ s⁻¹; in assay [2] it was 3130 M⁻¹ s⁻¹.

`CCc1c(CN2CCN(C(=O)Nc3cccnc3)CC2)sc2ccccc12`: the figures for the Ratio in assay [1] and in assay [2] were 774 M⁻¹ s⁻¹ and 1400 M⁻¹ s⁻¹, respectively.

`Cc1ccc(NC(=O)N2CCN(Cc3sc4cccc(F)c4c3C)CC2)cn1`: the Ratio in assay [1] is 758 M⁻¹ s⁻¹; in assay [2], 1980 M⁻¹ s⁻¹.

For `Cc1c(CN2CCN(C(=O)Nc3cccnc3)CC2)sc2ccc(Cl)cc12`, the results for the Ratio in assay [1] and in assay [2] were 1130 M⁻¹ s⁻¹ and 2820 M⁻¹ s⁻¹, respectively.

Regarding `CCc1c(CN2CCN(C(=O)Nc3cccnc3)CC2)sc2ccc(F)cc12`, the values for the Ratio in assay [1] and in assay [2] were 617 M⁻¹ s⁻¹ and 1810 M⁻¹ s⁻¹, respectively.

With `Cc1c(C(C)C2CCN(C(=O)Nc3cccnc3)CC2)sc2ccccc12` (racemic), the Ratio in assay [1] was found to be 48 M⁻¹ s⁻¹; in assay [2], 114 M⁻¹ s⁻¹.

`Cc1c(CC2CCN(C(=O)Nc3cccnc3)CC2)sc2ccccc12`: the results for the Ratio in assay [1] and in assay [2] were 2610 M⁻¹ s⁻¹ and 5130 M⁻¹ s⁻¹, respectively.

Regarding `CCN(CC)c1ccc(NC(=O)N2CCN(Cc3sc4ccccc4c3C)CC2)cn1`, the values for the Ratio in assay [1] and in assay [2] were 1430 M⁻¹ s⁻¹ and 1560 M⁻¹ s⁻¹, respectively.

With `COc1ccc2sc(CN3CCN(C(=O)Nc4cccnc4)CC3)c(C)c2c1`, the Ratio in assay [1] was 500 M⁻¹ s⁻¹; in assay [2], 1380 M⁻¹ s⁻¹.

For `Cc1c(CN2CCN(C(=O)Nc3ccc(Oc4cccnc4)nc3)CC2)sc2ccccc12`, the Ratio in assay [1] and in assay [2] was less than 10 M⁻¹ s⁻¹ each time.

With `Cc1c(CN2CCN(C(=O)Nc3ccc(Cl)nc3)CC2)sc2ccccc12`, the values for the Ratio in assay [1] and in assay [2] were 242 M⁻¹ s⁻¹ and less than 10 M⁻¹ s⁻¹, respectively.

Consider `Cc1ccc(NC(=O)N2CCN(Cc3sc4ccc(F)cc4c3C)CC2)cn1`, for which the results for the Ratio in assay [1] and in assay [2] were 260 M⁻¹ s⁻¹ and 1870 M⁻¹ s⁻¹, respectively.

In the case of `CCOc1ccc2c(C)c(CN3CCN(C(=O)Nc4cccnc4)CC3)sc2c1`, the Ratio in assay [1] is less than 10 M⁻¹ s⁻¹; in assay [2] it was 14 M⁻¹ s⁻¹.

For the compound `Cc1ccc2c(Cl)c(CN3CCN(C(=O)Nc4ccc(C)nc4)CC3)sc2c1`, the Ratio stood at 14 M⁻¹ s⁻¹ in assay [1] and 73 M⁻¹ s⁻¹ in assay [2].

On to `CC(=O)Nc1ccc(NC(=O)N2CCN(Cc3sc4ccccc4c3C)CC2)cn1`, for which the Ratio in assay [1] and in assay [2] was less than 10 M⁻¹ s⁻¹ each time.

As for `Cc1c(CN2CCN(C(=O)NC(C)(C)C)CC2)sc2ccccc12`, the Ratio in assay [1] and in assay [2] was less than 10 M⁻¹ s⁻¹ in each case.

Regarding `Cc1noc(NC(=O)N2CCN(Cc3sc4ccccc4c3C)CC2)c1C`, the Ratio amounted to 1430 M⁻¹ s⁻¹ in assay [1] and 1560 M⁻¹ s⁻¹ in assay [2].

Take `Cc1c(CN2CCN(C(=O)Nc3ccc(N(C)C)nc3)CC2)sc2ccccc12`: the values for the Ratio in assay [1] and in assay [2] were 1080 M⁻¹ s⁻¹ and 2400 M⁻¹ s⁻¹, respectively.

On to `Cc1c(CN2CCN(C(=O)Nc3ccc(N)nc3)CC2)sc2ccccc12`, for which the Ratio was 762 M⁻¹ s⁻¹ in assay [1] and 1920 M⁻¹ s⁻¹ in assay [2].

`CNC(=O)CNC(=O)N1CCN(Cc2sc3ccccc3c2C)CC1`: the Ratio in assay [1] and in assay [2] was less than 10 M⁻¹ s⁻¹ in each case.

`CNc1ccc(NC(=O)N2CCN(Cc3sc4ccccc4c3C)CC2)cn1`: the figures for the Ratio in assay [1] and in assay [2] were 635 M⁻¹ s⁻¹ and 1000 M⁻¹ s⁻¹, respectively.

In the case of `Cc1cnc(NC(=O)N2CCN(Cc3sc4ccccc4c3C)CC2)s1`, the Ratio in assay [1] and in assay [2] was less than 10 M⁻¹ s⁻¹ in each case.

For the compound `Cc1c(CN2CCN(C(=O)NC3CCCCC3)CC2)sc2ccccc12`, the Ratio in assay [1] and in assay [2] was less than 10 M⁻¹ s⁻¹ throughout.

As for `Cc1ccc2sc(CN3CCN(C(=O)Nc4cccnc4)CC3)c(C)c2c1`, the Ratio is 557 M⁻¹ s⁻¹ in assay [1] and 2640 M⁻¹ s⁻¹ in assay [2].

Take `Cc1c(CC2CCN(C(=O)Nc3cccnc3)CC2)sc2cccc(F)c12`: the Ratio was 1550 M⁻¹ s⁻¹ in assay [1] and 4150 M⁻¹ s⁻¹ in assay [2].

Regarding `Cc1c(CN2CCN(C(=O)NCc3ccccc3)CC2)sc2ccccc12`, the Ratio in assay [1] and in assay [2] was less than 10 M⁻¹ s⁻¹ in each case.

For `Cc1c(C(C)C2CCN(C(=O)Nc3cccnc3)CC2)sc2ccccc12` (stereo in doubt; 17-E1), the values for the Ratio in assay [1] and in assay [2] were less than 10 M⁻¹ s⁻¹ and 34 M⁻¹ s⁻¹, respectively.

Consider `CCNc1ccc(NC(=O)N2CCN(Cc3sc4ccccc4c3C)CC2)cn1`, for which the Ratio in assay [1] was found to be 191 M⁻¹ s⁻¹; in assay [2] it was 924 M⁻¹ s⁻¹.

With `Cc1ccc(NC(=O)N2CCN(Cc3sc4ccccc4c3Cl)CC2)cn1`, the Ratio in assay [1] came out at 133 M⁻¹ s⁻¹; in assay [2], 900 M⁻¹ s⁻¹.

Turning to `Cc1c(CN2CCN(C(=O)Nc3cccnn3)CC2)sc2ccccc12`, the Ratio in assay [1] was found to be 191 M⁻¹ s⁻¹; in assay [2], 924 M⁻¹ s⁻¹.

As for `CCCCNC(=O)N1CCN(Cc2sc3ccccc3c2C)CC1`, the values for the Ratio in assay [1] and in assay [2] were 13 M⁻¹ s⁻¹ and 44 M⁻¹ s⁻¹, respectively.

In the case of `Cc1c(CN2CCN(C(=O)NCCO)CC2)sc2ccccc12`, the Ratio is less than 10 M⁻¹ s⁻¹ in assay [1] and 42 M⁻¹ s⁻¹ in assay [2].

As to `C=C(c1sc2ccccc2c1C)C1CCN(C(=O)Nc2cccnc2)CC1`, the Ratio in assay [1] is 991 M⁻¹ s⁻¹; in assay [2] it was 5440 M⁻¹ s⁻¹.

With `O=C(Nc1cccnc1)N1CCN(Cc2cc3ccccc3s2)CC1`, the Ratio worked out at 174 M⁻¹ s⁻¹ in assay [1] and 695 M⁻¹ s⁻¹ in assay [2].

On to `Cc1c(CN2CCN(C(=O)Nc3ccc(Br)nc3)CC2)sc2ccccc12`, for which the Ratio in assay [1] is 157 M⁻¹ s⁻¹; in assay [2], 70 M⁻¹ s⁻¹.

As for `Cc1ccc2sc(CC3CCN(C(=O)Nc4cccnc4)CC3)c(C)c2c1`, the values for the Ratio in assay [1] and in assay [2] were 482 M⁻¹ s⁻¹ and 3020 M⁻¹ s⁻¹, respectively.
